# High-throughput results as filed in PubChem.
# Shown are actives, neighbours in structure and some others; about 3.9% of the full set was active somewhere.
# TAAR1 agonist = human TAAR1 agonists, primary screen, Fluo-8 calcium fluorescence, CHO RD-HGA16 cells | Trace amine-associated receptor 1 (Homo sapiens), Q96RJ0 | vehicle wells 0%, saturating PEA agonist 100% | activation, % at 3 µM | hit rate 0.99% among 360,000 | AID 624467, 2012;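 active = activation above the mean activation of all test compounds in the run plus 3 SD, cut at about 38% in these data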
# Target sequence (Q96RJ0 whole entry, looked up): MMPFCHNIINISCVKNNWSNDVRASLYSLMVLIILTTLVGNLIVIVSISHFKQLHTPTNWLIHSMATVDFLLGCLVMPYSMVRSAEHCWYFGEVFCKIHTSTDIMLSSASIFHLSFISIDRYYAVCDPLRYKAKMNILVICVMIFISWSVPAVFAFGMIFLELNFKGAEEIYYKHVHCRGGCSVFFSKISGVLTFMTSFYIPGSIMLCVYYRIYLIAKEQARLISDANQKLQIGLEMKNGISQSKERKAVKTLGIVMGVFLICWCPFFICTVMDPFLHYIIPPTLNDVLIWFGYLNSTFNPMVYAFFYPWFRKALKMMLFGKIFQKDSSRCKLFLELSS
#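 Assay system – CHO-derived RD-HGA16 cells with stable Gα16 and human TAAR1 · Compound dosing – one-point dosing at 3 µM (nominal) · Incubation – 17-24 h seeding, 75 min 37 °C dye, 30 min RT · Measured by – kinetic Fluo-8 calcium fluorescence · Control set – DMSO vehicle as 0%, PEA at EC100 as 100% · Repeats – single well for each compound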
# ANO1 block = TMEM16A chloride channel inhibitors, primary screen, cell-based, HTS | normalized B-score (activity score, 25-100; higher = stronger inhibition) at 10 µM | hit rate 1.2% among 310,000 | HEK293 TMEM16A/YFP iodide influx fluorescence, ionomycin | AID 588511, 2011;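 active = ratio plate-corrected score three or more library SD toward inhibition, starting fluorescence score within five deviations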;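 note: score derived from kinetic fluorescence span divided by baseline fluorescence per well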
# TMEM16A act = TMEM16A chloride channel activators or potentiators, primary screen, cell-based, HTS | HEK293 TMEM16A/YFP-H148Q/I152L, iodide quench fluorescence; active compounds read low | B-score at 10 µM | hit rate 0.3% among 340,000;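 active = fluorescence-ratio B-score plate-corrected deviation score at least 3 library SD below zero, with starting fluorescence score within 5 deviations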;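 note: channel opened by trigger with iodide after compound preincubation; score built on the fluorescence ratio of max minus min over baseline; more negative score means more quench and so TMEM16A activation or potentiation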
# CRFR2-BP antag = antagonists of CRF-BP/CRF-R2 complex, primary screen, cell-based, HEK293, calcium dye fluorescence, uHTS; CRF-induced calcium fluorescence; inhibition, % at 11.8 µM; hit rate 0.59% among 350,000; AID 588475, 2011;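 active = inhibition of the ligand-induced calcium signal above about 50% at the single tested concentration, limit read from the data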
# TAAR1 antag = human TAAR1 antagonists, primary screen, Fluo-8 calcium fluorescence, CHO RD-HGA16 cells; Trace amine-associated receptor 1 (Homo sapiens), Q96RJ0; AID 624466, 2012; antagonist; inhibition, % at 3 µM; hit rate 1.5% among 360,000;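 active = inhibition above a per-plate cutoff, the mean inhibition of test compounds on that plate plus 3 SD, cut at about 49% in these data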
#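 Assay system: CHO-derived RD-HGA16 cells stably expressing human TAAR1 plus Gα16. Timing: 140 s kinetic read after compound, 140 s after agonist. Technique: kinetic Fluo-8 calcium fluorescence measurement. Measure: % inhibition of agonist calcium response.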
# CRFBP-R2 agonist = agonists of CRF-BP/CRF-R2 complex, primary screen, cell-based, HEK293, calcium dye fluorescence, uHTS. CRF-binding protein / CRF receptor 2 complex (human). hit rate 0.46% among 350,000. activation, % at 13.2 µM. calcium dye fluorescence (FLIPR); percent of saturating CRF peptide response;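 active = activation of at least 50%, plus an integration ratio under a set limit after plate pattern correction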
# TAAR1 nonsel count = nonselective antagonists in TAAR1 counter-screen cells, counter-screen for hTAAR1 antagonist project, cell-based, fluorescence, calcium | inhibition, % at 3 µM | counterscreen cell line, antagonist mode | hit rate 77% among 2,400 | shares compounds with TAAR1 antag; in the data active = inhibition above about 22%;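 note: CHO-Ga16 host cells stimulated with ATP at an EC80 level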
# TAAR1 antag conf = human TAAR1 antagonists, retest of hits, confirmation, cell-based, fluorescence. TAAR1-expressing cells, fluorescence antagonist read-out. inhibition, % at 3 µM. hit rate 40% among 2,400. shares compounds with TAAR1 antag; in the data active = inhibition above about 49%;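 note: CHO-Ga16 host cells challenged with agonist PEA near its EC80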
# Ga16 nonsel ag = calcium activation in Ga16-expressing cells, counter-screen for TAAR1 antagonist project, cell-based, fluorescence | shares compounds with TAAR1 antag | agonist counterscreen | activation, % at 3 µM | hit rate 18% among 2,400 | AID 651953, 2012; in the data active = activation above about 12%
# TAAR1 ag count = TAAR1 activation by candidate antagonists – cell-based, fluorescence, counter-screen for TAAR1 antagonist project; shares compounds with TAAR1 antag; hTAAR1 cell line, agonist mode; activation, % at 3 µM; hit rate 2% among 2,400; AID 651955, 2012; in the data active = activation above about 37%;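 note: CHO cells stably expressing TAAR1 with calcium dye readout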
# Hits are given with their value; n = inactive; x = no result shown.
SMILES,TAAR1 agonist,ANO1 block,TMEM16A act,CRFR2-BP antag,TAAR1 antag,CRFBP-R2 agonist,TAAR1 nonsel count,TAAR1 antag conf,Ga16 nonsel ag,TAAR1 ag count
Cc1ccc(CNC(=O)c2ccc(COc3ccccc3)cc2)cc1,n,n,n,n,53,n,n,n,n,n
CCOc1ccc(C(CC(=O)O)NC(=O)C(c2ccccc2)c2ccccc2)cc1OC (stereo unspecified),n,x,n,n,63,n,n,n,n,n
O=C(COC(=O)c1ccc(Br)o1)NCCc1ccccc1,n,n,n,n,n,n,x,x,x,x
COc1cc(NC(=O)c2csc(-c3ccncc3)n2)cc(C(=O)Nc2cccc(C(F)(F)F)c2)c1,n,n,n,n,74,n,35,55,n,n
CC(C)c1ccc(CNC(=O)C(=O)Nc2nccs2)cc1,n,n,n,n,n,n,x,x,x,x
O=C(O)C(Oc1ccc(Cl)cc1)c1ccc(Cl)cc1 (stereo unspecified),n,x,n,n,n,n,x,x,x,x
Cc1ccc(NC(=O)CN(C)C(=O)c2cc(-c3cccs3)nn2-c2ccccc2)cc1,n,x,n,n,54.5,n,22.3,n,n,n
Cc1coc(NC(=O)CSc2nc(-c3ccc(Cl)cc3)cc(C(F)(F)F)c2C#N)n1,x,n,n,n,x,n,n,x,n,x
CCOC(=O)C1=C[C@@H](C(C)C)N(S(=O)(=O)c2ccc([N+](=O)[O-])cc2)[C@H]1c1ccccc1,n,x,x,x,82,x,25,n,n,n
CCc1cccc(NC(=O)CCC(=O)N2CCSc3ccccc32)c1,n,n,n,n,60.1,n,n,n,n,n
CC(C)[C@H](NC(=O)c1ccc(C(C)(C)C)cc1)C(=O)N1CCN(Cc2ccc3c(c2)OCO3)CC1,n,x,n,n,n,n,x,x,x,x
CNC(=O)c1cccc(NC(=O)c2ccccc2OCc2ccccc2)c1,n,n,n,n,54,n,n,n,n,n
COc1ccc(CNC(=O)COc2cc3c(c4oc(=O)cc(C)c24)CCC(C)(C)O3)cc1OC,n,n,n,n,62,n,23,n,n,n
COc1cccc2cc(-c3cc(=O)oc4ccc(OCC(C)=O)cc34)oc12,n,n,n,n,57.4,n,25.1,n,n,n
COc1ccc(C(C)=O)cc1COC(=O)[C@H](Cc1ccccc1)NC(=O)c1ccco1,n,x,n,n,56,n,22,n,n,n
CCOc1ccccc1N(CC(=O)Nc1cccc(OC)c1)S(=O)(=O)c1ccccc1,n,n,n,n,52,n,n,n,n,n
CNC(=S)N/N=C/C1=CCC2CC1C2(C)C (stereo unspecified),n,n,n,n,n,n,x,x,x,x
CCOC(=O)c1cc2c(=O)n3ccccc3nc2n(Cc2ccco2)c1=NC(=O)c1cccc(OC)c1,n,n,n,n,56,n,25,n,n,n
COc1ccc(-c2ccc(C(=O)NCC3CCOCC3)c3occc23)c(C)c1,n,x,x,x,59,x,32,58,n,n
COc1ccc(-c2nnc(-c3ccccc3O)o2)cc1,n,n,n,n,n,n,x,x,x,x
CC1=C(C(=O)OCc2ccccc2)C(c2ccc(Br)cc2)NC(=O)N1CCCCCC(=O)O (stereo unspecified),n,n,n,n,n,n,x,x,x,x
COc1ccccc1N(C)S(=O)(=O)c1ccc(C(=O)Nc2ccc(C(N)=O)cc2)cc1,n,x,n,n,54,n,24,n,n,n
CN(Cc1ccon1)C(=O)CC1C(=O)NCCN1Cc1ccc(Cl)c(F)c1 (stereo unspecified),n,n,n,n,n,n,x,x,x,x
Cc1cc(NC(=O)CSCC(=O)OCC(=O)c2ccc(Br)cc2)no1,n,x,x,n,n,n,x,x,x,x
O=C1c2ccccc2C(Nc2ccc3c(c2)OCCO3)N1Cc1ccc2c(c1)OCO2 (stereo unspecified),n,n,n,n,63.1,n,n,n,n,n
SMILES,TAAR1 agonist,ANO1 block,TMEM16A act,CRFR2-BP antag,TAAR1 antag,CRFBP-R2 agonist,TAAR1 nonsel count,TAAR1 antag conf,Ga16 nonsel ag,TAAR1 ag count
COc1ccc(CCC(=O)NCCS(=O)(=O)N2CCN(c3ccccc3OC)CC2)cc1,n,n,n,n,59,n,34,52,14,n
COc1ccc(OC)c(NC(=O)c2cccc(N3C(=O)C4C5CCC(C5)C4C3=O)c2)c1 (stereo unspecified),n,n,n,n,n,n,x,x,x,x
CC1CCCCC1NC(=O)CCN1C(=O)C2C3C=CC(C3)C2C1=O (stereo unspecified),n,n,n,n,n,n,x,x,x,x
CCOc1ccccc1C(O)C1=CC(=O)c2ccccc2C1=O (stereo unspecified),n,x,n,n,n,n,x,x,x,x
O=C(Cc1csc(NC(=O)Nc2cccc(Cl)c2)n1)NCc1ccccn1,n,n,n,n,65,n,29,n,n,n
Cc1ccc(OCC(=O)NC(=S)Nc2cccc(NC(=O)c3ccc(Cl)cc3Cl)c2)cc1,n,n,n,n,n,n,x,x,x,x
Cc1cccc(N2CCN(C3=NC(=O)/C(=C\c4cn[nH]c4-c4ccccc4)S3)CC2)c1,n,n,n,n,60.6,n,41.0,58.7,n,n
O=c1c2ccccc2nc(/C=C/c2cc(Br)ccc2O)n1CCCO,n,n,n,n,58,n,n,n,n,n
Cc1ccc(-n2cc(CN3CCC(CO)(Cc4ccccc4)CC3)cn2)cc1,n,n,x,x,n,x,x,x,x,x
CCN(CC(=O)NC1CCS(=O)(=O)C1)C(=O)c1ccc(OC)c([N+](=O)[O-])c1 (stereo unspecified),n,x,n,n,n,n,x,x,x,x
CC(C)[C@H](NC(=O)C1CCCC1)C(=O)N1CCC[C@H]1C(=O)NCc1ccccc1,n,x,x,x,n,x,x,x,x,x
